# Assay results as given in publication PMC8358123 (International Journal for Parasitology: Drugs and Drug …, 2021).
# Tests used:
# [1] = test system: T. cruzi Tulahuen CL2 β-galactosidase strain; test: In vitro activity against T. cruzi intracellular amastigotes in MRC-5SV2 cells; format: cell-based; details: Trypanosoma cruzi, MRC-5 SV2, 168 h, read-out: T. cruzi EC50
# Method in brief: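 Nifurtimox-sensitive Tulahuen CL2 β-galactosidase parasites infected MRC-5SV2 fibroblasts in MEM with 200 mM L-glutamine, 16.5 mM NaHCO3 and 5% inactivated FCS, at 37 °C and 5% CO2. Wells held 4×10^3 cells and 4×10^4 parasites. Test compound was given as ten 4-fold dilutions (top 64 μM, <1% DMSO) for 7 days. CPRG was then added for 4 h at 37 °C and absorbance read at 540 nm. IC50 from % reduction versus untreated-infected controls; mean ± SEM, 2–4 experiments. Benznidazole reference.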
# [2] = test system: T. b. rhodesiense (STIB-900 strain); test: In vitro activity against T. b. rhodesiense; format: cell-based; details: Trypanosoma brucei, read-out: T. b. rhod. EC50
# Method in brief: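 STIB-900 parasites, axenic in HMI-9 with 10% FBS at 37 °C and 5% CO2, seeded at 4×10^3 parasites/well. Test compound was given as ten 4-fold dilutions (top 64 μM, <1% DMSO). Growth period […], then resazurin added and fluorescence measured after 24 h. IC50 from a sigmoid variable-slope fit versus untreated controls; mean ± SEM, 2–4 experiments. Suramin as reference.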
# [3] = test system: T. b. brucei (Squib 427 strain); test: In vitro activity against T. b. brucei; format: cell-based; details: Trypanosoma brucei, read-out: T. b. bruc. EC50
# MRC-5SV2 cytotoxicity = format: cell-based, human; details: human, MRC-5SV2 cells
# Method in brief: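 MRC-5SV2 cells (3×10^4 cells/mL) in MEM with Earl's salts, L-glutamine, NaHCO3 and 5% inactivated FCS, at 37 °C and 5% CO2. Exposure to test compound (ten 4-fold dilutions, top 64 μM, <1% DMSO) lasted 3 days. Resazurin was then added for 4 h at 37 °C, with fluorescence read at ex 550/em 590 nm. CC50 from % reduction relative to untreated (100%) and medium-only (0%) controls.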
# PMM cytotoxicity = format: cell-based, mouse; details: Swiss, mouse
# [4] = test system: L. infantum MHOM/MA (BE)/67; format: cell-based, Leishmania infantum; details: Leishmania infantum, Macrophage, in Mus musculus, 120 h, read-out: L. inf. EC50
# Method in brief: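 Intracellular amastigotes of hamster spleen origin infected Swiss mouse peritoneal macrophages (elicited 2 days with 2% potato starch), in RPMI-1640 with 5% inactivated FCS, at 37 °C and 5% CO2, 4.5×10^5 parasites/well. Test compound (ten 4-fold dilutions, top 64 μM, <1% DMSO) was added 2 h post-infection. After 5 days, amastigotes/macrophage were counted after 10% Giemsa. IC50 was derived from % reduction versus controls; mean ± SEM, 2–4 experiments. Miltefosine reference.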
# [5] = MRC-5 CC50, MRC-5SV2 cells, 3 days incubation
# [6] = PMM CC50, primary peritoneal mouse macrophages
Structure (SMILES),EC50 [1] [µM],EC50 [2] [µM],EC50 [3] [µM],CC50 at 3 days (MRC-5SV2 cytotoxicity; [5]) [µM],CC50 at 5 days (PMM cytotoxicity; [6]) [µM],CC50 at 3 days (MRC-5SV2 cytotoxicity) [µM],CC50 at 5 days (PMM cytotoxicity) [µM],EC50 [4] [µM]
Cc1ncnc2c1c(F)cn2[C@@H]1O[C@H](CO)[C@@H](O)[C@H]1O [compound 6],< 0.25,< 0.25,0.41,0.3,32,,,
Cc1ncnc2c1c(Br)cn2[C@@H]1O[C@H](CO)[C@@H](O)[C@H]1O [compound 8],5.28,3.84,> 64,39.6,32,,,
Cc1cn([C@@H]2O[C@H](CO)[C@@H](O)[C@H]2O)c2ncnc(C)c12 [compound 9],1.54 ± 0.52,0.45 ± 0.08,0.82 ± 0.32,> 64,> 64,,,
Cc1ncnc2c1c(SC(F)(F)F)cn2[C@@H]1O[C@H](CO)[C@@H](O)[C@H]1O [compound 11],30.9,> 64,> 64,,> 64,,,
C=Cc1cn([C@@H]2O[C@H](CO)[C@@H](O)[C@H]2O)c2ncnc(C)c12 [compound 12],6.95 ± 1.29,2.2 ± 0.11,2.73 ± 0.28,> 64,> 64,,,
C=C(C)c1cn([C@@H]2O[C@H](CO)[C@@H](O)[C@H]2O)c2ncnc(C)c12 [compound 14],5.04,< 0.25,0.5,1.49,> 64,,,
Cc1ncnc2c1c(C(C)C)cn2[C@@H]1O[C@H](CO)[C@@H](O)[C@H]1O [compound 15],29.1,0.51,0.67,0.3,> 64,,,
Cc1ncnc2c1c(C1=CCCC1)cn2[C@@H]1O[C@H](CO)[C@@H](O)[C@H]1O [compound 16],> 64,> 64,> 64,> 64,> 64,,,
Cc1ncnc2c1c(C1CCCC1)cn2[C@@H]1O[C@H](CO)[C@@H](O)[C@H]1O [compound 17],48.9,53.6,> 64,> 64,> 64,,,
Cc1ncnc2c1c(C1=CCCCC1)cn2[C@@H]1O[C@H](CO)[C@@H](O)[C@H]1O [compound 18],> 64,> 64,> 64,> 64,> 64,,,
Cc1ncnc2c1c(C1CCCCC1)cn2[C@@H]1O[C@H](CO)[C@@H](O)[C@H]1O [compound 19],> 64,> 64,> 64,> 64,> 64,,,
Cc1ncnc2c1c(C1=CCOCC1)cn2[C@@H]1O[C@H](CO)[C@@H](O)[C@H]1O [compound 20],2.87 ± 0.28,9.75 ± 0.02,12.3 ± 2.45,> 64,> 64,,,
Cc1ncnc2c1c(C1CCOCC1)cn2[C@@H]1O[C@H](CO)[C@@H](O)[C@H]1O [compound 21],3.98 ± 0.94,12 ± 1.75,15.1 ± 1.02,> 64,> 64,,,
Cc1ncnc2c1c(C1=CCN(C)CC1)cn2[C@@H]1O[C@H](CO)[C@@H](O)[C@H]1O [compound 23],> 64,> 64,> 64,,,> 64,> 64,> 64
Cc1ncnc2c1c(-c1ccccc1)cn2[C@@H]1O[C@H](CO)[C@@H](O)[C@H]1O [compound 24],40.3,> 64,> 64,> 64,> 64,,,
CCCC#Cc1cn([C@@H]2O[C@H](CO)[C@@H](O)[C@H]2O)c2ncnc(C)c12 [compound 25],20.4 ± 0.39,0.37 ± 0.08,0.89 ± 0.21,> 64,> 64,,,

Structure (SMILES),EC50 [1] [µM],EC50 [2] [µM],EC50 [3] [µM],CC50 at 3 days (MRC-5SV2 cytotoxicity; [5]) [µM],CC50 at 5 days (PMM cytotoxicity; [6]) [µM],CC50 at 3 days (MRC-5SV2 cytotoxicity) [µM],CC50 at 5 days (PMM cytotoxicity) [µM],EC50 [4] [µM]
CCCCCc1cn([C@@H]2O[C@H](CO)[C@@H](O)[C@H]2O)c2ncnc(C)c12 [compound 26],> 64,> 64,> 64,> 64,> 64,,,
CCCCC#Cc1cn([C@@H]2O[C@H](CO)[C@@H](O)[C@H]2O)c2ncnc(C)c12 [compound 27],2.08,1.19,0.52,7.58,8,,,
CCCCCCc1cn([C@@H]2O[C@H](CO)[C@@H](O)[C@H]2O)c2ncnc(C)c12 [compound 28],42.1,> 64,> 64,> 64,> 64,,,
CC(C)=Cc1cn([C@@H]2O[C@H](CO)[C@@H](O)[C@H]2O)c2ncnc(C)c12 [compound 29],> 64,> 64,> 64,> 64,> 64,,,
Cc1ncnc2c1c(CC(C)C)cn2[C@@H]1O[C@H](CO)[C@@H](O)[C@H]1O [compound 30],> 64,> 64,> 64,> 64,> 64,,,
Cc1ncnc2c1c(C#CC(C)C)cn2[C@@H]1O[C@H](CO)[C@@H](O)[C@H]1O [compound 31],> 64,16,23.5,> 64,> 64,,,
Cc1ncnc2c1c(CCC(C)C)cn2[C@@H]1O[C@H](CO)[C@@H](O)[C@H]1O [compound 32],> 64,4,> 64,> 64,> 64,,,
Cc1ncnc2c1c(C#CC1CC1)cn2[C@@H]1O[C@H](CO)[C@@H](O)[C@H]1O [compound 33],4.59 ± 0.89,0.34 ± 0.11,1.36 ± 0.41,27.5 ± 19,> 64,,,
Cc1ncnc2c1c(CCC1CC1)cn2[C@@H]1O[C@H](CO)[C@@H](O)[C@H]1O [compound 34],> 64,> 64,> 64,> 64,> 64,,,
Cc1ncnc2c1c(/C=C/c1ccccc1)cn2[C@@H]1O[C@H](CO)[C@@H](O)[C@H]1O [compound 35],1.94 ± 0.09,4.54 ± 0.93,6.19 ± 0.57,26.6 ± 1.42,32,,,
Cc1ncnc2c1c(CCc1ccccc1)cn2[C@@H]1O[C@H](CO)[C@@H](O)[C@H]1O [compound 36],40.3,38.7,> 64,> 64,> 64,,,
CCc1cn([C@@H]2O[C@H](CO)[C@@H](O)[C@H]2O)c2ncnc(CC)c12 [compound 37],> 64,2.02,2.03,20.2,> 64,,,
CCc1cn([C@@H]2O[C@H](CO)[C@@H](O)[C@H]2O)c2ncncc12 [compound 38],5.38,1.73,1.54,> 64,> 64,,,
CCc1cn([C@@H]2O[C@H](CO)[C@@H](O)[C@H]2O)c2nc[nH]c(=O)c12 [compound 40],> 64,40.3,48.5,> 64,> 64,,,
CCc1cn([C@@H]2O[C@H](CO)[C@@H](O)[C@H]2O)c2ncnc(OC)c12 [compound 41],> 64,1.31 ± 0.44,0.47 ± 0.01,> 64,> 64,,,
